Test results from ChEMBL document CHEMBL5365430, “Structure-Activity Relationship of Truncated 2,8-Disubstituted-Adenosine Derivatives as Dual A2A/A3 Adenosine Receptor Antagonists and Their Cancer Immunotherapeutic Activity” (J Med Chem, 2023).
Active and inactive are the calls of the source. No cut-off for these calls is given here.

What was measured:
[1] = target: T1, Adenosine receptor A2b (Homo sapiens) (UniProt P29275); assay: Displacement of DPCPX from recombinant human A2BAR expressed in HEK293 cell membrane at 10 uM incubated for 30 mins by beta scintillation counter analysis relative to control; type: cell membranes
T1 sequence (whole entry): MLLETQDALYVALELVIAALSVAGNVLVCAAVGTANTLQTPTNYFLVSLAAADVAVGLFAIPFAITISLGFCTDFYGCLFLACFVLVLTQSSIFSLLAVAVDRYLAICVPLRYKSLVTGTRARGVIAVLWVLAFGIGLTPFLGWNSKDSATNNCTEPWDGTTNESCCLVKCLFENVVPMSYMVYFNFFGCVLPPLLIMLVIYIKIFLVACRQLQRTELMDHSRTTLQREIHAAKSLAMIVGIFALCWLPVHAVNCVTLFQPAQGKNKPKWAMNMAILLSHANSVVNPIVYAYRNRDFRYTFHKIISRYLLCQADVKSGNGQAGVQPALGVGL

[2] = Toxicity in BALB/c mouse implanted with mouse 4T1-Luc cells assessed as adverse effects at 10 mg/kg, ip administered thrice a week for 21 days in presence of anti-mouse PD-L1; type: organism-based; conditions: in vivo, 504 h, time 21 day
Outline: (§1)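 Mice received 4T1-Luc cells subcutaneously in flank (1 × 10^6 cells, 50:50 PBS/Matrigel), tumors grown 7 days to about 50 mm³, then randomized (n = 5). Vehicle (DMSO/cremophor/normal saline 5:5:90), 10 mg/kg test drug, anti-mouse PD-L1 10 mg/kg, or both given i.p. thrice weekly for 21 days. Tumor volume by caliper (3.14 × L × W × H/6), tumors excised and weighed; toxicity judged by body weight loss.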

[3] = Cmax in CrljOri:CD1 mouse at 10 mg/kg, po measured for 24 hrs by LC-MS/MS analysis; type: ADME, organism-based; design: time 24 hrs, dose 10 mg/kg, route po; conditions: in vivo
Outline: (§2)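 Male CrljOri:CD1 mice, 7 weeks old (about 31.4 g), given single i.v. 2 mg/5 mL/kg or oral 10 mg/10 mL/kg dose in 5% DMSO/40% PEG 400/55% DW, cross-over design (n = 3). Retro-orbital blood taken 5 min (i.v. only) to 24 h into heparinized tubes. Plasma separated at 4 °C, stored at -15 °C, analysed by LC-MS/MS.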

[4] = AUC (0 to t) in CrljOri:CD1 mouse at 10 mg/kg, po measured for 24 hrs by LC-MS/MS analysis; type: ADME, organism-based; design: time 24 hrs, dose 10 mg/kg, route po; conditions: in vivo; outline: as §2
[5] = Toxicity in BALB/c mouse implanted with mouse 4T1-Luc cells assessed as body weight loss at 10 mg/kg, ip administered thrice a week for 21 days in presence of anti-mouse PD-L1; type: organism-based; conditions: in vivo, 504 h, time 21 day; outline: as §1
4T1-Luc = assay: Synergistic antitumor activity against mouse 4T1-Luc cells implanted in BALB/c mouse assessed as reduction in tumor growth at 10 mg/kg, ip administered thrice a week for 21 days in presence of anti-mouse PD-L1 by IVIS imaging analysis; type: functional, organism-based; conditions: time 21.0 day
Outline: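 On final day of the 4T1-Luc i.p. dosing study (n = 5 per group, thrice weekly for 21 days), anesthetized mice were imaged by IVIS 15 min after D-luciferin (150 mg/kg in PBS). Average tumor signal intensity was quantified.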

[6] = Volume of distribution at steady state in CrljOri:CD1 mouse at 2 mg/kg, iv measured for 24 hrs by LC-MS/MS analysis; type: ADME, organism-based; conditions: in vivo; outline: as §2
[7] = target: Voltage-gated inwardly rectifying potassium channel KCNH2 (Homo sapiens, UniProt Q12809); assay: Inhibition of hERG expressed in CHO cells at 1 to 10 uM incubated for 300 secs by patch-clamp method; type: toxicity, cell-based; conditions: 5 min, dose 1-10 µM, time 300 sec
Sequence of Voltage-gated inwardly rectifying potassium channel KCNH2 (Q12809 whole entry): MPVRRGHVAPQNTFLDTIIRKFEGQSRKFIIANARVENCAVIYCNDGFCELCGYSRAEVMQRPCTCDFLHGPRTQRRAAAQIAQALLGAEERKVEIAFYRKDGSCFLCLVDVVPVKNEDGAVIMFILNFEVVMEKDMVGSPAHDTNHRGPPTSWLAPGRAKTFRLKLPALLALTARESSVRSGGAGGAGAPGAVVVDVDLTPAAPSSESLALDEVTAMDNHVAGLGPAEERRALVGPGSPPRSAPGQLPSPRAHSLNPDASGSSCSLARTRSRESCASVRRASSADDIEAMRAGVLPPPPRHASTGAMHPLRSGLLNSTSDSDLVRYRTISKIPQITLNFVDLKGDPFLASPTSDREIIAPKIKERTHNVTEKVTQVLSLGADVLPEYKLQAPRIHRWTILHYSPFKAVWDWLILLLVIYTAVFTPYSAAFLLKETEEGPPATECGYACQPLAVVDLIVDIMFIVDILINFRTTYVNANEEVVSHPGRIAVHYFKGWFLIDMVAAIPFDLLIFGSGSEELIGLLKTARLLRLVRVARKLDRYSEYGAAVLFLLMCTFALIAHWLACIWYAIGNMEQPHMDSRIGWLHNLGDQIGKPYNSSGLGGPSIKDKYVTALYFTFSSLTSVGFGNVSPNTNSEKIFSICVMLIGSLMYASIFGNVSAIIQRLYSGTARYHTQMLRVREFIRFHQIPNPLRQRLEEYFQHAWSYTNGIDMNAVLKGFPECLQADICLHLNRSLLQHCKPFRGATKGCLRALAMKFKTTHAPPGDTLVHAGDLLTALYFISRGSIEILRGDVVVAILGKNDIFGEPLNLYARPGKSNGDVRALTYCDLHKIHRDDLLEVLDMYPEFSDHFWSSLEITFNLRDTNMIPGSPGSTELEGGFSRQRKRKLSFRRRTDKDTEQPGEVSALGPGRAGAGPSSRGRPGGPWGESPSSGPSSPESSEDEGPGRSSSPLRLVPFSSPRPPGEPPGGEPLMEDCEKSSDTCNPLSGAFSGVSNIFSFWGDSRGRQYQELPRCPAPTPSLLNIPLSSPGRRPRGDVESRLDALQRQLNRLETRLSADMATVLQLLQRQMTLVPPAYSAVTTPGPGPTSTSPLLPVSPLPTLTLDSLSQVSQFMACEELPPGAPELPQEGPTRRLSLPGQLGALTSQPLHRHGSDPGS

[8] = Tmax in CrljOri:CD1 mouse at 10 mg/kg, po measured for 24 hrs by LC-MS/MS analysis; type: ADME, organism-based; conditions: in vivo; outline: as §2
[9] = Antitumor activity against mouse 4T1-Luc cells implanted in BALB/c mouse assessed as tumor growth inhibition at 10 mg/kg, ip administered thrice a week for 21 days relative to control; type: functional; conditions: 504 h, time 21 day, read-out: TGI; outline: as §1
[10] = Half life in CrljOri:CD1 mouse at 10 mg/kg, po measured for 24 hrs by LC-MS/MS analysis; type: ADME, organism-based; conditions: in vivo; outline: as §2
[11] = Half life in CrljOri:CD1 mouse at 2 mg/kg, iv measured for 24 hrs by LC-MS/MS analysis; type: ADME, organism-based; conditions: in vivo; outline: as §2
[12] = AUC (0 to t) in CrljOri:CD1 mouse at 2 mg/kg, iv measured for 24 hrs by LC-MS/MS analysis; type: ADME, organism-based; design: dose 2 mg/kg, time 24 hrs, route iv; conditions: in vivo; outline: as §2
[13] = Toxicity in BALB/c mouse implanted with mouse 4T1-Luc cells assessed as adverse effects at 10 mg/kg, ip administered thrice a week for 21 days; type: organism-based; conditions: in vivo, 504 h, time 21 day; outline: as §1
[14] = Synergistic antitumor activity against mouse 4T1-Luc cells implanted in BALB/c mouse assessed as tumor growth inhibition at 10 mg/kg, ip administered thrice a week for 21 days in presence of anti-mouse PD-L1 relative to control; type: functional; conditions: 504 h, read-out: TGI, time 21 day; outline: as §1
[15] = Toxicity in BALB/c mouse implanted with mouse 4T1-Luc cells assessed as body weight loss at 10 mg/kg, ip administered thrice a week for 21 days; type: organism-based; conditions: in vivo, 504 h, time 21 day; outline: as §1
[16] = Cmax in CrljOri:CD1 mouse at 2 mg/kg, iv measured for 24 hrs by LC-MS/MS analysis; type: ADME, organism-based; design: time 24 hrs, dose 2 mg/kg, route iv; conditions: in vivo; outline: as §2
[17] = Clearance in CrljOri:CD1 mouse at 2 mg/kg, iv measured for 24 hrs by LC-MS/MS analysis; type: ADME, organism-based; conditions: in vivo; outline: as §2
[18] = Tmax in CrljOri:CD1 mouse at 2 mg/kg, iv measured for 24 hrs by LC-MS/MS analysis; type: ADME, organism-based; conditions: in vivo; outline: as §2
[19] = Oral bioavailability in CrljOri:CD1 mouse at 10 mg/kg measured for 24 hrs by LC-MS/MS analysis; type: ADME, organism-based; conditions: in vivo; outline: as §2
Adenosine receptor A2a = Adenosine receptor A2a (Homo sapiens, UniProt P29274); assay: Displacement of […] from recombinant human A2AAR expressed in HEK293 cell membrane assessed as inhibition constant incubated for 60 mins by liquid scintillation counter analysis; type: cell membranes
Sequence of Adenosine receptor A2a (P29274 whole entry): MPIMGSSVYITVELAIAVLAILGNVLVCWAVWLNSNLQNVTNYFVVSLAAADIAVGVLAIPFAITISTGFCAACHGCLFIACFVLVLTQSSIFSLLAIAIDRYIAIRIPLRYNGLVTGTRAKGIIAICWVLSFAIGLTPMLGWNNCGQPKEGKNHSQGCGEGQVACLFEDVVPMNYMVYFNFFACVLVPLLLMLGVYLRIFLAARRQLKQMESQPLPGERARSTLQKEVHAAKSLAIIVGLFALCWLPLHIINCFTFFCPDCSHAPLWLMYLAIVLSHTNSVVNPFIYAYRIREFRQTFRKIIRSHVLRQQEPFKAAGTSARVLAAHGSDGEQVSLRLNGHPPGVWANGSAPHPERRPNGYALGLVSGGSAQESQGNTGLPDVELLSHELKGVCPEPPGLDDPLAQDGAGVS

Adenosine receptor A1 = target: T2, Adenosine receptor A1 (Homo sapiens, UniProt P30542); assay: Displacement of R-PIA from human A1AR expressed in CHO cell membrane assessed as inhibition constant incubated for 60 mins by liquid scintillation counter analysis; type: cell membranes
T2 sequence (P30542 whole entry): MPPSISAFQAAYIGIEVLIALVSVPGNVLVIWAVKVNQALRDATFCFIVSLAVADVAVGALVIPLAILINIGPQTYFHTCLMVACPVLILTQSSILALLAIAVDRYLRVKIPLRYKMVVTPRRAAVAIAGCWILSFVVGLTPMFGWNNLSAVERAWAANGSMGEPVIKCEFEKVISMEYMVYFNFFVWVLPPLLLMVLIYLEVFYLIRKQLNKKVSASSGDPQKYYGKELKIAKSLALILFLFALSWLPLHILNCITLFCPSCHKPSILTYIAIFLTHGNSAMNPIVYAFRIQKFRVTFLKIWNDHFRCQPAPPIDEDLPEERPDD

Adenosine receptor A3 = target: T3, Adenosine receptor A3 (Homo sapiens, UniProt P0DMS8); assay: Displacement of I-AB-MEC from human A3AR expressed in CHO cell membrane assessed as inhibition constant incubated for 60 mins by gamma counter analysis; type: cell membranes
T3 sequence (P0DMS8 whole entry): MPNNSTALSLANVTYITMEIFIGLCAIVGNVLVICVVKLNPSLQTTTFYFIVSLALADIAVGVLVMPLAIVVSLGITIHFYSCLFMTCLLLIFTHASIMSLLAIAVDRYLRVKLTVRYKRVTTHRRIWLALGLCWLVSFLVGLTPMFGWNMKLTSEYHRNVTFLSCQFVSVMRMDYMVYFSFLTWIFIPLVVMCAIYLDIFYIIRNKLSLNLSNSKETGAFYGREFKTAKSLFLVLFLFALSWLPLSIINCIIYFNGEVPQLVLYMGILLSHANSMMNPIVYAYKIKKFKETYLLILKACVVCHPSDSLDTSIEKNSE

Adenosine receptor A2b = target: T4, Adenosine receptor A2b (Homo sapiens, UniProt P29275); assay: Displacement of DPCPX from recombinant human A2BAR expressed in HEK293 cell membrane assessed as inhibition constant incubated for 30 mins by beta scintillation counter analysis; type: cell membranes
T4 sequence (P29275 whole entry): T1 sequence (whole entry)

| Activity [1] | Ki (Adenosine receptor A2a) | Ki (Adenosine receptor A1) | Ki (Adenosine receptor A3) | Ki (Adenosine receptor A2b) | Structure (SMILES) | also measured |
| --- | --- | --- | --- | --- | --- | --- |
| 11% | – | – | – | – | CCCCC#Cc1nc(NC)c2nc(-c3cccs3)n([C@@H]3SC[C@@H](O)[C@H]3O)c2n1 | – |
| – | – | – | – | – | CCCCC#Cc1nc(N)c2nc(-c3cccs3)n([C@@H]3OC[C@@H](O)[C@H]3O)c2n1 | Activity [2]: Non-Toxic; Cmax [3]: 1241.79 ng/mL; AUCt [4]: 626.55 ng·h/mL; Activity [5]: Non-Toxic; Activity (4T1-Luc): Active; Vdss [6]: 0.69 L/kg; inhibition (INH) [7]: Not Active; Tmax [8]: 15 min; inhibition in vivo at 10 mg/kg [9]: 15%; t1/2 [10]: 119 min; t1/2 [11]: 9.6 min; AUCt [12]: 550.95 ng·h/mL; Activity [13]: Non-Toxic; inhibition in vivo at 10 mg/kg [14]: 77%; Activity [15]: Non-Toxic; Cmax [16]: 1984.94 ng/mL; clearance [17]: 60.5 mL/min/kg; Tmax [18]: 4.8 min; F [19]: 22.81% |
| 3% | – | – | – | – | CCCCC#Cc1nc(NCc2cccc(I)c2)c2nc(-c3cccs3)n([C@@H]3SC[C@@H](O)[C@H]3O)c2n1 | – |
| 53% | 140 nM | 3890 nM | 855 nM | – | Nc1nc(Cl)nc2c1nc(-c1ccco1)n2[C@@H]1SC[C@@H](O)[C@H]1O | – |
| 62% | 459 nM | 1980 nM | 294 nM | – | Nc1nc(Cl)nc2c1nc(-c1cccs1)n2[C@@H]1SC[C@@H](O)[C@H]1O | – |
| – | 946 nM | 8050 nM | 3010 nM | 608 nM | Nc1nc(NCCc2ccc(O)cc2)nc2c1nc(-c1cccs1)n2[C@@H]1SC[C@@H](O)[C@H]1O | – |
| 17% | 720 nM | – | 137 nM | – | O[C@@H]1[C@H](O)CS[C@H]1n1c(-c2cccs2)nc2c(NCc3cccc(I)c3)nc(Cl)nc21 | – |
| 51% | 336 nM | 4900 nM | 89.7 nM | – | O[C@@H]1[C@H](O)CS[C@H]1n1c(-c2ccco2)nc2c(NCc3cccc(I)c3)nc(Cl)nc21 | – |
| – | 917 nM | – | 106 nM | 579 nM | CNc1nc(NCCc2ccc(O)cc2)nc2c1nc(-c1cccs1)n2[C@@H]1SC[C@@H](O)[C@H]1O | – |
| – | 112 nM | – | 1650 nM | 227 nM | Nc1nc(NCCc2ccc(O)cc2)nc2c1nc(-c1ccco1)n2[C@@H]1SC[C@@H](O)[C@H]1O | – |
